# Assay outcomes: PubChem BioAssay, Broad Institute
# T cruzi growth-1 = T. cruzi intracellular proliferation inhibitors, primary screen, cell-based, beta-gal Tulahuen parasites, NIH3T3 host, luminescence. T. cruzi beta-gal in NIH3T3, GalScreen luminescence, 90 h. inhibition, % at 8.34 µM. 77,000 tested, 5.9% active. AID 624255, 2012;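 active = mean inhibition above about 93%, with at least 55% of replicates each passing it, limit read from the data, passing the limit was not always enough; inconclusive = only one of those two conditions holds; inactive = neither condition holds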
# IDH1 mut inh = inhibitors of IDH1 R132H reductase, primary screen, biochemical, plate reader, single point | diaphorase/resazurin fluorescence, 60 min | inhibition, % at 10 µM | AID 624101, 2012 | 70,000 tested, 0.18% active; in the data active = inhibition above about 34%; inconclusive = no clear call, values can overlap the other calls; inactive = below about 11%;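 note: 0% = DMSO and 100% = no enzyme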
# KDM4C inh = inhibitors of GASC-1 (KDM4C) histone demethylase, primary screen, biochemical, single concentration HTS | Lysine-specific demethylase 4C (Homo sapiens), Q9H3R0 | GST-KDM4C 2-372, H3K9me3 peptide, LANCE TR-FRET | inhibition, % at 12.5 µM | 96,000 tested, 0.15% active | AID 720574, 2013;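 active = mean replicate inhibition above about 25%, with at least 55% of replicates also reaching it, limit read from the data, passing the limit was not always enough; inconclusive = only one of those two conditions met; inactive = neither condition met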
# Target sequence (Q9H3R0 2-372 limits assumed): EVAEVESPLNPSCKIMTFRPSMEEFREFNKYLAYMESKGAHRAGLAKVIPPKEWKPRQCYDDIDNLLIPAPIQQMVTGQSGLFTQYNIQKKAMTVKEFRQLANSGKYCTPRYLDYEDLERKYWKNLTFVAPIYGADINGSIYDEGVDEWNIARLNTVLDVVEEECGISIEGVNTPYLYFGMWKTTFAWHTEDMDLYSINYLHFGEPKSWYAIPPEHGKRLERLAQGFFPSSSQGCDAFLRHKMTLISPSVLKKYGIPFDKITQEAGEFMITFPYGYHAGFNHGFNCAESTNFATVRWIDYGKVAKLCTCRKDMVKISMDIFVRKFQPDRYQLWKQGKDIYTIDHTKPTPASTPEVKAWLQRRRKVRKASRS
#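 Material: GST-tagged GASC-1 (JMJD2C) catalytic fragment, aa 2-372 / Quantity: enzyme final amount 10 nM / Medium: HEPES buffer, pH 7.5, plus ascorbate / Doses: one test concentration per compound / Incubation: 30 min reaction, 60 min detection, RT / Measured by: LANCE TR-FRET / Read-out: inhibition from TR-FRET ratio decrease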
# Pf Dd2 growth = P. falciparum Dd2 growth inhibitors, primary screen, SYBR Green fluorescence, single dose replicates. AID 1159554, 2015. 94,000 tested, 2.3% active. 72 h; active compounds read low. activity change, % at 10 µM; in the data active = activity change below about -80%; inconclusive = no clear call, values can overlap the other calls
# T cruzi growth-2 = T. cruzi intracellular proliferation inhibitors, confirmation, cell-based, NIH3T3 host, beta-gal parasite, luminescence, cherry-pick. shares compounds with T cruzi growth-1. AID 651739, 2012. inhibition, % at 8.35 µM. T. cruzi beta-gal in NIH3T3, GalScreen luminescence, 90 h. 5,600 tested, 72% active;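 active = mean replicate inhibition above about 95% and at least 55% of replicates individually reaching it, limit read from the data; inconclusive = only one of the two criteria is met; inactive = neither criterion is met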
# T cruzi growth-3 = inhibitors of intracellular T. cruzi replication, confirmation, NIH3T3 host cells, beta-gal parasites, cherry-pick, set 2. 5,600 tested, 21% active. inhibition, % at 2.09 µM. T. cruzi beta-gal in NIH3T3, GalScreen luminescence, 90 h. shares compounds with T cruzi growth-1;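 active = mean inhibition above about 95%, with at least 55% of replicates also reaching it, limit read from the data; inconclusive = meets just one of the two conditions; inactive = meets neither condition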;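 note: plate controls were neutral control median for no effect and positive control median for full effect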
# 3T3 cytotox = cytotoxicity in mouse NIH/3T3 fibroblasts, confirmation, cytotoxicity control for T. cruzi proliferation inhibitor project, cell-based, cherry-pick, single point; 5,600 tested, 14% active; NIH/3T3 viability, CellTiter-Glo ATP luminescence, 90 h; cytotoxicity (signal decrease), % at 8.35 µM; AID 651742, 2012; shares compounds with T cruzi growth-1;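 active = mean signal decrease across replicates above about 35% based on untreated-well scatter, with enough replicates individually passing, limit read from the data; inconclusive = no rule stated though some were filed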;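 note: 0% = median of neutral control wells and 100% = median of positive control wells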
# NIH3T3 tox 2 = NIH/3T3 fibroblast cytotoxicity, confirmation, cytotoxicity control, cell-based, cherry-pick, single point, set 2; shares compounds with T cruzi growth-1; inhibition, % at 24.9 µM; 5,600 tested, 56% active; NIH/3T3 viability, CellTiter-Glo ATP luminescence, 90 h;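 active = mean loss of cell viability signal at or above a set limit, and enough replicates individually reaching it; inconclusive = meets only the mean limit or only the replicate share; inactive = meets neither condition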;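 note: 0% = median of neutral control wells and 100% = median of positive control wells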
# * hit, by the source's call; ? = inconclusive; . = no result shown. A selection: hits, their analogues and other compounds. The true share with any hit is near 5.9%.
SMILES,T cruzi growth-1,IDH1 mut inh,KDM4C inh,Pf Dd2 growth,T cruzi growth-2,T cruzi growth-3,3T3 cytotox,NIH3T3 tox 2
C/C(=C\CC[C@@H](C)[C@H]1CC(O)[C@@]2(C)C3CC[C@H]4C(C)(C)[C@@H](O[C@@H]5OC(CO)C(O)C(O)C5OC5OC(CO)C(O)C(O)C5O)CC[C@@]45C[C@@]35CC(O)[C@]12C)C(=O)O (stereo not given in full),.,0,.,.,.,.,.,.
CCn1c(SCC(=O)Nc2ccc([N+](=O)[O-])cc2)nnc1-c1ccccc1F,.,0,.,.,.,.,.,.
CC1CCc2c(sc3ncn(CC(=O)Nc4c(C(C)C)cccc4C(C)C)c(=O)c23)C1 (stereo not given),.,0,.,.,.,.,.,.
COc1ccc(NC(=O)Nc2ccc3c(c2)C(=O)N([C@@H](C)CO)C[C@@H](C)[C@H](CN(C)C(=O)Nc2ccc4c(c2)OCO4)OCCCC[C@@H](C)O3)cc1,40,.,0,0,.,.,.,.
C[C@H](CO)N1C[C@H](C)[C@@H](CN(C)Cc2ccc(F)cc2)Oc2cc(C#Cc3ccccn3)ccc2S1(=O)=O,127*,0,-33,-34,106*,102*,4,-10
CCNC(=O)[C@@H]1[C@@H](CO)[C@@H]2Cn3c(ccc(C4=CCCC4)c3=O)[C@@H]2N1C(=O)CC1CC1,?,.,1,8,55,18,0,-11
Cc1ccc(-c2cc(C(F)F)n3ncc(C(=O)NCCCN4CCOCC4)c3n2)cc1,.,0,.,.,.,.,.,.
C[C@@H]1CN([C@@H](C)CO)C(=O)c2cc(NC(=O)Nc3ccc(C(F)(F)F)cc3)ccc2O[C@@H]1CN(C)Cc1ccc(-c2ccccc2)cc1,120*,.,-1,-23,102*,98*,56*,103*
CC(C)N(Cc1nc(-c2ccc(Cl)cc2)no1)S(=O)(=O)c1ccc(F)cc1,.,0,.,.,.,.,.,.
C[C@H](CO)N1C[C@H](C)[C@H](CN(C)C)Oc2cc(C#CC3CCCCC3)ccc2S1(=O)=O,98*,0,1,-71,106*,55,48*,103*
CCOC(=O)c1c(NC(=O)Cn2nnc(-c3ccccc3)n2)sc2c1CCCC2,.,0,.,.,.,.,.,.
Cc1ccccc1S(=O)(=O)N1CCCCN2[C@H](C1)[C@H](c1ccc(-c3ccccc3)cc1)[C@@H]2CO,107*,.,.,2,102*,75,0,48*
C[C@H]1CN([C@@H](C)CO)S(=O)(=O)c2ccc(C#Cc3ccccc3)cc2O[C@H]1CN(C)C(=O)Nc1ccccc1,3,0,0,-35,.,.,.,.
N#C[C@@H]1[C@@H](c2ccc(C#Cc3ccc(F)cc3)cc2)[C@H](CO)N1C(=O)C1CCC1,87,.,-2,-78,.,.,.,.
C[C@@H]1CCCCO[C@@H](CN(C)Cc2ccc(Cl)c(Cl)c2)[C@@H](C)CN([C@H](C)CO)C(=O)c2cc(NC(=O)C3CCCCC3)ccc2O1,107*,.,0,-38,107*,?,-16,0
COc1ccc(NC(=O)Nc2ccc3c(c2)C(=O)N([C@H](C)CO)C[C@@H](C)[C@H](CN(C)Cc2ccc(C(F)(F)F)cc2)O3)cc1,-11,-1,11,10,.,.,.,.
C[C@@H]1CN([C@@H](C)CO)S(=O)(=O)c2ccc(C#Cc3ccccc3)cc2O[C@H]1CN(C)C(=O)Nc1ccc2c(c1)OCO2,132*,.,-2,-73,98*,85,?,45*
CC(C)CC#Cc1ccc2c(c1)O[C@H](CN(C)C(=O)C1CC1)[C@@H](C)CN([C@H](C)CO)S2(=O)=O,86,.,-1,-41,.,.,.,.
CC=Cc1ccc2n(c1=O)C[C@@H]1[C@@H](CO)[C@H](C(=O)N3CCc4ccccc4C3)[C@H]2N1CCC (mixture of isomers),103*,.,1,-2,30,-13,0,10
C[C@H]1CN([C@@H](C)CO)S(=O)(=O)c2ccc(/C=C/c3ccccc3)cc2O[C@H]1CN(C)C(=O)Nc1cccc(F)c1,123*,0,0,-33,106*,103*,39*,38*
